Bounds are passed on as bounds.

In test [1] the target is T1, Prostaglandin G/H synthase 2 (Mus musculus, UniProt Q05769).
T1 sequence (Q05769 whole entry): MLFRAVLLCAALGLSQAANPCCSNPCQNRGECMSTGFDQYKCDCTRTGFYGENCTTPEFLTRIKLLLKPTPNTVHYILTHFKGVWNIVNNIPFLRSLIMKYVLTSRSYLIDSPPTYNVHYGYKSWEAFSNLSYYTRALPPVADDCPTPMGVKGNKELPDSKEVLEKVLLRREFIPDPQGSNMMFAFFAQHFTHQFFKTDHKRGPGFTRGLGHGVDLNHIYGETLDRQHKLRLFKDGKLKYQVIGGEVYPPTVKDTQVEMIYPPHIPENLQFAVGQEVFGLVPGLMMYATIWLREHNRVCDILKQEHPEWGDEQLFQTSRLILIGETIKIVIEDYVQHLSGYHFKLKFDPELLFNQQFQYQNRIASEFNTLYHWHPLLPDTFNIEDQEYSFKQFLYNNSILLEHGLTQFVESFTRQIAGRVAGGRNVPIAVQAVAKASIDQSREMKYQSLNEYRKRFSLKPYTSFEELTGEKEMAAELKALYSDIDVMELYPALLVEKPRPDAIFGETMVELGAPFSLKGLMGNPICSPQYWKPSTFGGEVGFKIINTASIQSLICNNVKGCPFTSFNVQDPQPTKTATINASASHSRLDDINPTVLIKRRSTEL
The experiment in a line: Inhibition of mouse COX2 using [1-14C]AA as substrate preincubated for 20 mins followed by substrate addition and measured for 30 sec by thin layer chromatography analysis. The procedure, abridged: (§1)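 Purified enzyme (murine COX-2 at 63 nM, ovine COX-1 at 22.5 nM), hematin-reconstituted, in 100 mM Tris-HCl pH 8.0 with 500 μM phenol. Several inhibitor concentrations or DMSO vehicle preincubated 20 min, then [1-14C]AA 5 μM added at 37 °C for 30 s. Stopped by ether/methanol/citrate pH 4.0 extraction. Radiolabelled PGs separated on TLC and quantified by radioactivity scanning. Run in triplicate.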

For test [2], the target named is T2, Prostaglandin G/H synthase 1 (Ovis aries, UniProt P05979).
T2 sequence (P05979 whole entry): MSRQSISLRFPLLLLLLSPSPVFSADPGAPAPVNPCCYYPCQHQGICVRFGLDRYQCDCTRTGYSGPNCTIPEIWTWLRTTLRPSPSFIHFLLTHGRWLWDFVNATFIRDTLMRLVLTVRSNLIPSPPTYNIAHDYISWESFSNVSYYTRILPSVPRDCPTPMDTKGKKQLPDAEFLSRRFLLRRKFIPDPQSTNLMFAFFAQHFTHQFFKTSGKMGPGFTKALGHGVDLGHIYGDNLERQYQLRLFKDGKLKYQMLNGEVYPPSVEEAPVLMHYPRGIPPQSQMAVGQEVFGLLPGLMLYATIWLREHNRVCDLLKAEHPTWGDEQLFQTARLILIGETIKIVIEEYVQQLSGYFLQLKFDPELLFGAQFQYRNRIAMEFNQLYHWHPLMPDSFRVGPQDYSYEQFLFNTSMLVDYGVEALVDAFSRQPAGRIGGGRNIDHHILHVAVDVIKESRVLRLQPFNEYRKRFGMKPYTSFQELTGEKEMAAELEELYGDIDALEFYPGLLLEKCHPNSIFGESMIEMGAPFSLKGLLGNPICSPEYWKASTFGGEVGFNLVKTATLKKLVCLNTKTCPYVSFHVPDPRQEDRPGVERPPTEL
The experiment in a line: Inhibition of ovine COX1 using [1-14C]AA as substrate preincubated for 20 mins followed by substrate addition and measured for 30 sec by thin layer chromatography analysis. The procedure, abridged: as §1

For test [3], the target named is T1, Prostaglandin G/H synthase 2. The experiment in a line: Inhibition of mouse COX2 using arachidonic acid as substrate preincubated for 3 mins followed by substrate addition and measured for 30 sec by LC/MS analysis. The procedure, abridged: (§2)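 Purified murine COX-2 (40 nM in footnote; 50 nM in methods) with 100 nM heme and 1 μM PPHP in 50 mM Tris-HCl pH 8.0, 0.5 mM phenol, 5% DMSO final. Five inhibitor concentrations up to 1 μM plus solvent control. Substrate (AA or 2-AG, 5 μM) added at 37 °C for 30 s. Quenched with solvent containing PGE2-d4/PGE2G-d5. Products measured by LC-MS/MS SRM.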

For test [4] the target is unchanged. Put plainly: Inhibition of mouse COX2 using 2-arachidonylglycerol as substrate preincubated for 3 mins followed by substrate addition and measured for 30 sec by LC/MS analysis. The procedure, abridged: as §2

A word on the IC50: it is the concentration at which inhibition is half-maximal. Regarding `COc1ccc2c(c1)c1c(n2Cc2ccc(Cl)cc2)C(C)=NCC1`, the half-inhibitory concentration (IC50) in test [1] was 2100 nM; in test [2], greater than 4000 nM; in test [3], greater than 1000 nM; in test [4], greater than 1000 nM.
Take `COc1ccc2[nH]c3c(c2c1)CCN=C3C`: the IC50 in test [1] was greater than 4000 nM; in test [2], greater than 4000 nM; in test [3], greater than 1000 nM; in test [4], greater than 1000 nM.
As to `COc1cccc2[nH]c3c(c12)CCN=C3C`, the IC50 in test [1] is greater than 4000 nM; in test [2], greater than 4000 nM; in test [3], greater than 1000 nM; in test [4] it was greater than 1000 nM.
